Legend:
[1] = Biodistribution after day 6 in mouse kidney; assay type: ADME, organism-based
How it was run: (§1)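 Female outbred CD-1 nude mice (18-20 g) bearing subcutaneous human pancreatic adenocarcinoma UB 290896 (2 × 2 mm pieces, right flank; used at tumor diameter 4.5-5.5 mm). Aqueous solution (∼1 mmol L-1) given subcutaneously at 15 µmol kg-1 per day for 3 days. Mice killed 1, 3, 6 or 9 days after the last injection. Five mice per time point, plus 5 noninjected controls.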

[2] = Biodistribution after day 6 in mouse tumor; assay type: ADME, organism-based; how it was run: as §1
[3] = Biodistribution after day 3 in mouse tumor; assay type: ADME, organism-based; how it was run: as §1
[4] = Biodistribution after day 1 in mouse muscle; assay type: ADME, organism-based, Muscle tissue; how it was run: as §1
[5] = Biodistribution after day 1 in mouse tumor; assay type: ADME, organism-based; how it was run: as §1
[6] = Biodistribution after day 3 in mouse kidney; assay type: ADME, organism-based; how it was run: as §1
[7] = Biodistribution after day 3 in mouse brain; assay type: ADME, organism-based; how it was run: as §1
[8] = Biodistribution after day 6 in mouse heart; assay type: ADME, organism-based; how it was run: as §1
[9] = Biodistribution after day 1 in mouse lung; assay type: ADME, organism-based; how it was run: as §1
[10] = Biodistribution after day 3 in mouse liver; assay type: ADME, organism-based; how it was run: as §1
[11] = Biodistribution after day 6 in mouse liver; assay type: ADME, organism-based; how it was run: as §1
[12] = Biodistribution after day 6 in mouse spleen; assay type: ADME, organism-based; how it was run: as §1
[13] = Biodistribution after day 6 in mouse brain; assay type: ADME, organism-based; how it was run: as §1
[14] = Biodistribution after day 6 in mouse lung; assay type: ADME, organism-based; how it was run: as §1
[15] = Biodistribution after day 1 in mouse blood; assay type: ADME, organism-based; how it was run: as §1
[16] = Biodistribution after day 6 in mouse blood; assay type: ADME, organism-based; how it was run: as §1
[17] = Biodistribution after day 3 in mouse spleen; assay type: ADME, organism-based; how it was run: as §1
[18] = Biodistribution after day 6 in mouse muscle; assay type: ADME, organism-based, Muscle tissue; how it was run: as §1
[19] = Biodistribution after day 3 in mouse heart; assay type: ADME, organism-based; how it was run: as §1
[20] = Biodistribution after day 1 in mouse kidney; assay type: ADME, organism-based; how it was run: as §1
[21] = Biodistribution after day 1 in mouse heart; assay type: ADME, organism-based; how it was run: as §1
[22] = Biodistribution after day 3 in mouse blood; assay type: ADME, organism-based; how it was run: as §1
[23] = Biodistribution after day 1 in mouse spleen; assay type: ADME, organism-based; how it was run: as §1
[24] = Biodistribution after day 3 in mouse lung; assay type: ADME, organism-based; how it was run: as §1
[25] = Biodistribution after day 1 in mouse liver; assay type: ADME, organism-based; how it was run: as §1
[26] = Biodistribution after day 3 in mouse muscle; assay type: ADME, organism-based, Muscle tissue; how it was run: as §1
[27] = Biodistribution after day 1 in mouse brain; assay type: ADME, organism-based; how it was run: as §1
[28] = Biodistribution after day 9 in mouse liver; assay type: ADME, organism-based; how it was run: as §1
[29] = Biodistribution after day 9 in mouse lung; assay type: ADME, organism-based; how it was run: as §1
[30] = Biodistribution after day 9 in mouse kidney; assay type: ADME, organism-based; how it was run: as §1
[31] = Biodistribution after day 9 in mouse blood; assay type: ADME, organism-based; how it was run: as §1
[32] = Biodistribution after day 9 in mouse muscle; assay type: ADME, organism-based, Muscle tissue; how it was run: as §1
[33] = Biodistribution after day 9 in mouse spleen; assay type: ADME, organism-based; how it was run: as §1
[34] = Biodistribution after day 9 in mouse tumor; assay type: ADME, organism-based; how it was run: as §1
[35] = Biodistribution after day 9 in mouse heart; assay type: ADME, organism-based; how it was run: as §1
[36] = Biodistribution after day 9 in mouse brain; assay type: ADME, organism-based; how it was run: as §1

| SMILES | concentration at 6 day [1] [ng/g] | concentration at 6 day [2] [ng/g] | concentration at 3 day [3] [ng/g] | concentration at 1 day [4] [ng/g] | concentration at 1 day [5] [ng/g] | concentration at 3 day [6] [ng/g] | concentration at 3 day [7] [ng/g] | concentration at 6 day [8] [ng/g] | concentration at 1 day [9] [ng/g] | concentration at 3 day [10] [ng/g] | concentration at 6 day [11] [ng/g] | concentration at 6 day [12] [ng/g] | concentration at 6 day [13] [ng/g] | concentration at 6 day [14] [ng/g] | concentration at 1 day [15] [ng/g] | concentration at 6 day [16] [ng/g] | concentration at 3 day [17] [ng/g] | concentration at 6 day [18] [ng/g] | concentration at 3 day [19] [ng/g] | concentration at 1 day [20] [ng/g] | also measured |
| --- | --- | --- | --- | --- | --- | --- | --- | --- | --- | --- | --- | --- | --- | --- | --- | --- | --- | --- | --- | --- | --- |
| CCc1c(CC)c2cc3nc(cc4[nH]c(c(C)c4CC)c4[nH]c(cc5nc(cc1[nH]2)C(CCC(=O)NCCOCCOCCO)=C5C)c(CC)c4C)C(C)=C3CCC(=O)NCCOCCOCCO | 52000 | 180000 | 130000 | 10000 | 22000 | 59000 | 4300 | 4800 | 13000 | 61000 | 16000 | 14000 | 4300 | 19000 | 7000 | 3400 | 11000 | 3400 | 7800 | 3100 | concentration at 1 day [21]: 8000 ng/g; concentration at 3 day [22]: 9300 ng/g; concentration at 1 day [23]: 4600 ng/g; concentration at 3 day [24]: 11000 ng/g; concentration at 1 day [25]: 14000 ng/g; concentration at 3 day [26]: 9300 ng/g; concentration at 1 day [27]: 2700 ng/g |
| CCc1c(CC)c2cc3nc(cc4[nH]c(c(C)c4CC)c4[nH]c(cc5nc(cc1[nH]2)C(CCC(=O)NC1C(O)OC(CO)C(O)C1O)=C5C)c(CC)c4C)C(C)=C3CCC(=O)NC1C(O)OC(CO)C(O)C1O (stereo not given) | 1500 | 330000 | 66000 | 8000 | 32000 | 1900 | 770 | 6400 | 4900 | 430 | 370 | 8000 | 750 | 6000 | 1440 | 2200 | 7800 | 17000 | 9000 | 1100 | concentration at 9 day [28]: 470 ng/g; concentration at 9 day [29]: 8000 ng/g; concentration at 9 day [30]: 2800 ng/g; concentration at 9 day [31]: 1500 ng/g; concentration at 9 day [32]: 11000 ng/g; concentration at 9 day [33]: 9700 ng/g; concentration at 9 day [34]: 23000 ng/g; concentration at 1 day [21]: 5400 ng/g; concentration at 3 day [22]: 2000 ng/g; concentration at 1 day [23]: 3600 ng/g; concentration at 3 day [24]: 8000 ng/g; concentration at 1 day [25]: 290 ng/g; concentration at 3 day [26]: 21000 ng/g; concentration at 9 day [35]: 6000 ng/g; concentration at 1 day [27]: 550 ng/g; concentration at 9 day [36]: 520 ng/g |
| CCC1=C(CC)c2cc3[nH]c(cc4[nH]c(c(C)c4CC)c4[nH]c(cc5nc(cc1n2)C(CCC(=O)NCCOCCOCCN)=C5C)c(CC)c4C)c(C)c3CCC(=O)NCCOCCOCCN | 3800 | 51000 | 114000 | 1900 | 4200 | 6800 | 5000 | 9200 | 1700 | 25000 | 4200 | 3300 | 2400 | 7000 | 1690 | 2450 | 11000 | 45000 | 15500 | 640 | concentration at 1 day [21]: 2000 ng/g; concentration at 3 day [22]: 3020 ng/g; concentration at 1 day [23]: 1300 ng/g; concentration at 3 day [24]: 19000 ng/g; concentration at 1 day [25]: 210 ng/g; concentration at 3 day [26]: 29000 ng/g; concentration at 1 day [27]: 500 ng/g |
| CCc1c(CC)c2cc3nc(cc4[nH]c(c(C)c4CC)c4[nH]c(cc5nc(cc1[nH]2)C(CCC(=O)NCCN(CCN)CCN)=C5C)c(CC)c4C)C(C)=C3CCC(=O)NCCN(CCN)CCN | 1700 | 49000 | 89000 | 3600 | 58000 | 5700 | 400 | 5200 | 2500 | 13000 | 10000 | 3900 | 160 | 3200 | 950 | 1170 | 8000 | 22000 | 10700 | 2800 | concentration at 1 day [21]: 3100 ng/g; concentration at 3 day [22]: 3400 ng/g; concentration at 1 day [23]: 4100 ng/g; concentration at 3 day [24]: 13000 ng/g; concentration at 1 day [25]: 1030 ng/g; concentration at 3 day [26]: 36000 ng/g; concentration at 1 day [27]: 870 ng/g |
| C=CC1=C(C)c2cc3nc(cc4[nH]c(cc5[nH]c(cc1n2)c(C)c5CCC(=O)NC1C(O)OC(CO)C(O)C1O)c(CCC(=O)NC1C(O)OC(CO)C(O)C1O)c4C)C(C=C)=C3C (stereo not given) [PORPHYRIN] | 4300 | 260000 | 131000 | 3500 | 34000 | 3100 | 410 | 1700 | 2000 | 800 | 1320 | 12000 | 320 | 1400 | 1090 | 980 | 16000 | 5100 | 1450 | 700 | concentration at 9 day [28]: 960 ng/g; concentration at 9 day [29]: 2300 ng/g; concentration at 9 day [30]: 510 ng/g; concentration at 9 day [31]: 800 ng/g; concentration at 9 day [32]: 3600 ng/g; concentration at 9 day [33]: 9000 ng/g; concentration at 9 day [34]: 37000 ng/g; concentration at 1 day [21]: 2700 ng/g; concentration at 3 day [22]: 900 ng/g; concentration at 1 day [23]: 22000 ng/g; concentration at 3 day [24]: 1700 ng/g; concentration at 1 day [25]: 1100 ng/g; concentration at 3 day [26]: 4200 ng/g; concentration at 9 day [35]: 2400 ng/g; concentration at 1 day [27]: 420 ng/g; concentration at 9 day [36]: 370 ng/g |
| CCc1c(CC)c2cc3nc(cc4[nH]c(c(C)c4CC)c4[nH]c(cc5nc(cc1[nH]2)C(CCC(=O)N(CCO)CCO)=C5C)c(CC)c4C)C(C)=C3CCC(=O)N(CCO)CCO [SAPPHYRIN] | 460 | 130000 | 220000 | 1020 | 109000 | 330 | 270 | 760 | 480 | 1500 | 1200 | 960 | 290 | 710 | 500 | 500 | 1390 | 710 | 960 | 440 | concentration at 1 day [21]: 950 ng/g; concentration at 3 day [22]: 900 ng/g; concentration at 1 day [23]: 1290 ng/g; concentration at 3 day [24]: 710 ng/g; concentration at 1 day [25]: 1420 ng/g; concentration at 3 day [26]: 760 ng/g; concentration at 1 day [27]: 240 ng/g |
